Rows were chosen to be rich in hits. Some 1.8% of all compounds tested hit in one or more screens of this group.
CHRM5 PAM = positive allosteric modulators of human muscarinic M5 receptor; P08912; CHO-K1 hM5, Fluo-8 calcium, ACh EC20 PAM; 0% = ACh EC20, 100% = ACh EC100; activation, % at 3 µM; 360,000 tested, 0.3% active;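 active = activation above the run cutoff, the mean activation of all test compounds plus 3 SD, cut at about 18% in these data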
Target sequence (P08912 whole entry, looked up): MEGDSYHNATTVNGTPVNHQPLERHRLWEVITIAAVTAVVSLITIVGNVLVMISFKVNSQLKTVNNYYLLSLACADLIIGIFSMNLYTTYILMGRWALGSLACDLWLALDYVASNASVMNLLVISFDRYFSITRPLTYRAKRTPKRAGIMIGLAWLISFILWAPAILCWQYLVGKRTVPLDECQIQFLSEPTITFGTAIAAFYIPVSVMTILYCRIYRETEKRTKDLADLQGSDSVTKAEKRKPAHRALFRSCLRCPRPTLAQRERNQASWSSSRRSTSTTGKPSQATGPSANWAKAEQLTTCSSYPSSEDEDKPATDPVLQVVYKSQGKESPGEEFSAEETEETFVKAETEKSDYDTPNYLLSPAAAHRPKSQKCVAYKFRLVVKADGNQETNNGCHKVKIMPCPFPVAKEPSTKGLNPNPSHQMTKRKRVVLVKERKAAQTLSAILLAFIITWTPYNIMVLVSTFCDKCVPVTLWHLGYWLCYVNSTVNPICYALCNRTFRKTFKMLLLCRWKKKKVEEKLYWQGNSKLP
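Replicates: One well per compound, no replicates | System: Human M5 receptor in CHO-K1 cells | Benchmarks: Low control EC20 acetylcholine (0%), high control EC100 acetylcholine (100%) | Probe or stimulus: Acetylcholine, EC20 level | Times: Fluo-8 loading 80 min at 37 °C plus 30 min room temperature | Signal: Intracellular calcium via Fluo-8 fluorescence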
CHRM4 agonist = agonists of human muscarinic M4 receptor (CHRM4); 360,000 tested, 0.14% active; activation, % at 3 µM; CHO-K1 hM4/Gqi5, Fluo-8 calcium fluorescence; vehicle 0%, full acetylcholine response 100%; AID 624127; P08173;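 active = activation above the run mean over all test wells plus 3 SD, cut at about 32% in these data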;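 also: peak over basal fluorescence ratio per well then scaled between controls; 0% = DMSO wells and 100% = acetylcholine at EC100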
CHRM5 agonist = CHRM5 agonism in calcium assay; 360,000 tested, 0.19% active; AID 624037; P08912; activation, % at 3 µM; CHO-K1 hM5 cells, Fluo-8 calcium fluorescence; 0% DMSO wells, 100% maximal acetylcholine response;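 active = activation above the run's mean over test compounds plus 3 SD, cut at about 23% in these data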;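 also: signal is peak over basal fluorescence ratio across the kinetic read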
CHRM4 PAM = positive allosteric modulators of human muscarinic M4 receptor. P08173. activation, % at 3 µM. 360,000 tested, 0.4% active. CHO-K1 hM4/Gqi5, Fluo-8 calcium fluorescence, ACh EC20; 0% = ACh EC20, 100% = maximal ACh;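 active = activation above its plate's cutoff, the mean activation of sample wells plus 3 SD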
M5 antag = CHRM5 antagonism in calcium assay; P08912; CHO-hM5 cells, Fluo-8 calcium fluorescence, ACh EC80; inhibition, % at 3 µM; 360,000 tested, 0.59% active;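 active = inhibition above a per-plate cutoff, the mean of that plate's test compounds plus 3 SD, cut at about 27% in these data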;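 also: 0% = acetylcholine EC80 with DMSO and 100% = DMSO without agonist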
CHRM4 antagonist = antagonists of human muscarinic M4 receptor (CHRM4) | inhibition, % at 3 µM | P08173 | CHO-hM4 cells, ACh EC80, Fluo-8 calcium fluorescence | 360,000 tested, 0.73% active;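 active = inhibition above its plate's cutoff, the mean inhibition of sample wells plus 3 SD, cut at about 27% in these data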;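 also: 0% = acetylcholine EC80 with DMSO and 100% = DMSO without agonist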
* hit, by the source's call.

SMILES	CHRM5 PAM	CHRM4 agonist	CHRM5 agonist	CHRM4 PAM	M5 antag	CHRM4 antagonist
C[C@@H]1COC(=O)[C@H](CC(=O)OC(C)(C)C)C/C=C\C[C@H](CC(=O)N(CCO)Cc2ccccc2)C(=O)N1	3	0	-5	11	15	4
O=C(C1CCCO1)N1CCN(C(c2ccccc2)c2ccccc2)CC1 (centres undefined)	-1	0	-7	-7	-4	2
Cc1ccc(N(CCC#N)C(=O)CSc2nnc3ccccn23)cc1	-4	0	-3	6	11	-12
O=C(COC(=O)C1CC1)Nc1ccc(OC(F)F)cc1	5	2	1	4	-3	29*
O=C1C=CC2(O[C@H](c3ccccc3)[C@@H](c3ccccc3)O2)[C@H](Sc2ccccc2O)C1	2	1	2	-5	23	57*
Cc1ccc(CNc2ncnc3ccc(-c4ccc(CO)o4)cc23)o1	-9	2	-2	-3	16	3
N#Cc1c(-c2ccccc2)c(-c2ccccc2)n(Cc2ccco2)c1NC(=O)c1cccs1	29*	-1	0	-1	0	-2
Cc1cc([N+](=O)[O-])nn1CC(=O)Nc1ccccn1	-1	1	-3	25*	8	-2
CN(CC(=O)Nc1n[nH]c(=S)s1)S(=O)(=O)c1cccc2cccnc12	-1	2	-2	-2	11	6
Clc1ccc(CSc2nnc(-c3ccncc3)o2)c(Cl)c1	-8	0	2	32*	0	14
O=C(NCCCN1CCOCC1)c1ccc(Cl)c([N+](=O)[O-])c1	8	1	-2	-3	-3	1
CCOc1ccc(S(=O)(=O)N(C)c2ccc(OCC(=O)Nc3nc(-c4cc(OC)ccc4OC)cs3)cc2)cc1	0	0	3	30*	10	-7
CC1CN(C(=O)c2ccc(S(=O)(=O)Nc3cccc(C(F)(F)F)c3)cc2)CC(C)O1 (centres undefined)	-4	12	28*	-2	3	-11
O=C(NCc1ccccc1CN1CCCC1)c1ccc(S(=O)(=O)Nc2ccccc2)cc1	-2	4	0	-8	-2	-1
CCCCNC(=O)N(C)c1nncnc1C(=O)NC	26*	1	0	12	-1	9
O=C(NCc1ccccc1)c1ccc(CS(=O)Cc2cccc(Cl)c2)o1 (centres undefined)	-4	3	-1	11	0	-11
Cc1cccc(NC(=O)CNC(=O)CN2C(=O)NC3(CCc4ccccc43)C2=O)c1C (centres undefined)	-2	0	-2	6	2	0
O=C(Nc1cccc(Cl)c1)Nc1nc(-c2ccc(Cl)cc2)cs1	-15	10	5	0	23	24
CNC(C)C(=O)NC(C(=O)N1CCCC1C(=O)Nc1ccc2[nH]ccc2c1)C(C)C (centres undefined)	5	1	-1	5	-4	-11
CC(C)Cc1ccc(C(C)C(=O)Nc2nccs2)cc1 (centres undefined)	-1	34*	38*	-6	26	30*
O=C(Nc1ccc(S(=O)(=O)Nc2cnc3ccccc3n2)cc1)c1ccc(Cl)c([N+](=O)[O-])c1	7	-1	-2	-4	3	1
CC(=O)N1CCN(C(=O)c2cc(S(=O)(=O)N(C)Cc3ccccc3)ccc2Cl)CC1	0	2	-3	1	0	-5
COc1ccc(NC2=NCC(Cc3ccc(Br)cc3)S2)cc1 (centres undefined)	-14	7	-5	-22	5	29*
O=c1nc(SCc2c(F)cccc2Cl)nc(-c2ccc(Cl)cc2)[nH]1	3	1	-4	39*	5	-20
Cc1cccnc1C(NC(=O)C1CCN(Cc2ccccc2)CC1)c1ccc(F)cc1 (centres undefined)	-16	2	-3	1	2	-1
SMILES	CHRM5 PAM	CHRM4 agonist	CHRM5 agonist	CHRM4 PAM	M5 antag	CHRM4 antagonist
Cc1c(C(c2ccc(O)cc2)c2c(C)n(C)n(-c3ccccc3)c2=O)c(=O)n(-c2ccccc2)n1C	-13	12	1	-8	31*	-4
COc1ccc(-n2c(SCC(=O)N(C)C3CCS(=O)(=O)C3)nc3ccc(O)cc3c2=O)cc1OC (centres undefined)	-8	1	-2	-1	29*	0
CCCCCCCCCCCCCCCC[N+](C)(C)CC	-19	1	-1	-18	77*	52*
OCC1(Cc2ccccc2)CCCN(Cc2cn[nH]c2-c2ccccc2)C1 (centres undefined)	-17	15	-2	-11	32*	3
CC(=O)N1CCN(Cc2nc(C(c3ccccc3)c3ccccc3)no2)CC1	-17	1	-10	-6	4	3
Cc1cccc(N2C(=O)CC(N3CCN(Cc4ccc5c(c4)OCO5)CC3)C2=O)c1 (centres undefined)	18*	1	-3	6	16	-1
COc1ccc(NC(=O)Nc2ccc3c(c2)N(C)C(=O)CS3)cc1OC	-13	17	3	-1	4	-10
O=c1[nH]n(Cc2ccccc2)c2ccccc12	1	0	5	0	-1	6
COc1cc(/C=C2/CC/C(=C/c3ccc(O)c(OC)c3)C2=O)ccc1O	-21	16	25*	-18	36*	9
O=C(NCCCl)Nc1ccccc1OCCOc1ccccc1NC(=O)NCCCl	0	1	-3	11	8	-9
C=CCNC(=S)N/N=C/c1ccc(C)cc1C	21*	-1	1	6	-15	-11
CCCCOC(=O)/C=C/c1c(C)[nH]c(=O)[nH]c1=O	8	1	-4	22*	4	-3
C[C@@H](NC(=O)[C@@H]1CCCN1C(=O)[C@@H]1CCCN1C(=O)c1cccc(Cl)c1)c1ccccc1	7	0	1	8	-11	-16
CCCC(=O)N/N=C1\CS(=O)(=O)N(C)c2ccsc21	-3	3	-1	-18	2	51*
O=C(N/N=C/c1ccc(Cl)cc1Cl)c1n[nH]c2c1CCCC2	3	1	-4	26*	-4	-12
Cc1cccc(C)c1C(O)c1ncc(-c2ccc(F)cc2)[nH]1 (centres undefined)	-1	2	0	-2	-8	-10
CCOC(=O)C(=O)Nc1nnc(Cc2ccc(OC)c(OC)c2)s1	4	-1	1	7	-1	9

Assay outcomes from PubChem BioAssay.
